In ChEMBL document CHEMBL4346654 (Eur J Med Chem, 2019):
In brackets after ≈: the same amount, converted by molar mass.

Assays:
Staphylococcus aureus [1] = test: Antibacterial activity against MLS-resistant Staphylococcus aureus PU 32 expressing inducible ermA gene assessed as reduction in microbial growth by CLSI based two-fold broth dilution method; assay type: functional
Streptococcus pneumoniae [2] = test: Antibacterial activity against erythromycin-susceptible Streptococcus pneumoniae ATCC49619 assessed as reduction in microbial growth by CLSI based two-fold broth dilution method; assay type: functional
Streptococcus pneumoniae [3] = test: Bactericidal activity against erythromycin-susceptible Streptococcus pneumoniae ATCC49619 pretreated followed by subculture in absence of compound measured after 24 hrs; assay type: functional
How it was run: (§1)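 Isolates were identified by 16S rDNA sequencing. MIC was determined by CLSI-recommended two-fold broth dilution. For MBC, samples from 1–8 fold MIC were transferred to culture medium and subcultured for 24 h without antibiotic.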

Haemophilus influenzae [4] = test: Antibacterial activity against azithromycin-susceptible Haemophilus influenzae ATCC 49247 assessed as reduction in microbial growth by CLSI based two-fold broth dilution method; assay type: functional
Streptococcus pneumoniae [5] = test: Antibacterial activity against Streptococcus pneumoniae 07P390 expressing constitutive ermB gene assessed as reduction in microbial growth by CLSI based two-fold broth dilution method; assay type: functional
Streptococcus pneumoniae [6] = test: Antibacterial activity against penicillin-susceptible Streptococcus pneumoniae PU 09 expressing mef gene assessed as reduction in microbial growth by CLSI based two-fold broth dilution method; assay type: functional
Streptococcus pneumoniae [7] = test: Bactericidal activity against penicillin-susceptible Streptococcus pneumoniae PU 09 expressing mef gene pretreated followed by subculture in absence of compound measured after 24 hrs; assay type: functional; how it was run: as §1
Streptococcus pneumoniae [8] = test: Selectivity ratio of MBC to MIC for penicillin-susceptible Streptococcus pneumoniae PU 09 expressing mef gene; assay type: functional; how it was run: as §1
Streptococcus pneumoniae [9] = test: Bactericidal activity against Streptococcus pneumoniae 07P390 expressing constitutive ermB gene pretreated followed by subculture in absence of compound measured after 24 hrs; assay type: functional; how it was run: as §1
Streptococcus pneumoniae [10] = test: Selectivity ratio of MBC to MIC for Streptococcus pneumoniae 07P390 expressing constitutive ermB gene; assay type: functional; how it was run: as §1
Haemophilus influenzae [11] = test: Bactericidal activity against azithromycin-susceptible Haemophilus influenzae ATCC 49247 pretreated followed by subculture in absence of compound measured after 24 hrs; assay type: functional; how it was run: as §1
Haemophilus influenzae [12] = test: Selectivity ratio of MBC to MIC for azithromycin-susceptible Haemophilus influenzae ATCC 49247; assay type: functional; how it was run: as §1
Streptococcus pyogenes [13] = test: Antibacterial activity against MLS-resistant Streptococcus pyogenes 01-968 expressing inducible ermB gene assessed as reduction in microbial growth by CLSI based two-fold broth dilution method; assay type: functional
Streptococcus pyogenes [14] = test: Bactericidal activity against MLS-resistant Streptococcus pyogenes 01-968 expressing inducible ermB gene pretreated followed by subculture in absence of compound measured after 24 hrs; assay type: functional
How it was run: (§2)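 MBC assay. Following MIC determination by CLSI standard two-fold broth dilution, samples at 1–8 fold MIC were transferred to fresh culture medium. They were subcultured for 24 h without antibiotic. Isolates were identified by 16S rDNA sequencing. S. aureus ATCC 29213 was used as a control strain.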

Streptococcus pyogenes [15] = test: Selectivity ratio of MBC to MIC for MLS-resistant Streptococcus pyogenes 01-968 expressing inducible ermB gene; assay type: functional
How it was run: (§3)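 MBC/MIC ratio. MIC was measured by CLSI standard two-fold broth dilution. MBC was measured by transferring samples at 1–8 fold MIC to culture medium and subculturing for 24 h without antibiotic. Isolates were identified by 16S rDNA sequencing.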

Staphylococcus aureus [16] = test: Bactericidal activity against MLS/methicillin-resistant Staphylococcus aureus PU 32 expressing inducible ermA gene pretreated followed by subculture in absence of compound measured after 24 hrs; assay type: functional; how it was run: as §2
Staphylococcus aureus [17] = test: Selectivity ratio of MBC to MIC for MLS/methicillin-resistant Staphylococcus aureus PU 32 expressing inducible ermA gene; assay type: functional; how it was run: as §3
Staphylococcus aureus [18] = test: Antibacterial activity against MLS-resistant Staphylococcus aureus PU 20 expressing constitutive ermC gene assessed as reduction in microbial growth by CLSI based two-fold broth dilution method; assay type: functional
Staphylococcus aureus [19] = test: Bactericidal activity against MLS-resistant Staphylococcus aureus PU 20 expressing constitutive ermC gene pretreated followed by subculture in absence of compound measured after 24 hrs; assay type: functional; how it was run: as §2
Streptococcus pyogenes [20] = test: Antibacterial activity against MLS-resistant Streptococcus pyogenes 12-206 expressing constitutive ermA gene assessed as reduction in microbial growth by CLSI based two-fold broth dilution method; assay type: functional
Streptococcus pyogenes [21] = test: Bactericidal activity against MLS-resistant Streptococcus pyogenes 12-206 expressing constitutive ermA gene pretreated followed by subculture in absence of compound measured after 24 hrs; assay type: functional; how it was run: as §2
Streptococcus pyogenes [22] = test: Selectivity ratio of MBC to MIC for MLS-resistant Streptococcus pyogenes 12-206 expressing constitutive ermA gene; assay type: functional; how it was run: as §3
Streptococcus pyogenes [23] = test: Antibacterial activity against Streptococcus pyogenes 12-207 expressing mef gene assessed as reduction in microbial growth by CLSI based two-fold broth dilution method; assay type: functional
Streptococcus pyogenes [24] = test: Bactericidal activity against Streptococcus pyogenes 12-207 expressing mef gene pretreated followed by subculture in absence of compound measured after 24 hrs; assay type: functional; how it was run: as §1
Streptococcus pyogenes [25] = test: Selectivity ratio of MBC to MIC for Streptococcus pyogenes 12-207 expressing mef gene; assay type: functional; how it was run: as §1
Moraxella catarrhalis [26] = test: Antibacterial activity against erythromycin-susceptible Moraxella catarrhalis 13L332 assessed as reduction in microbial growth by CLSI based two-fold broth dilution method; assay type: functional
Moraxella catarrhalis [27] = test: Bactericidal activity against erythromycin-susceptible Moraxella catarrhalis 13L332 pretreated followed by subculture in absence of compound measured after 24 hrs; assay type: functional; how it was run: as §1
Moraxella catarrhalis [28] = test: Selectivity ratio of MBC to MIC for erythromycin-susceptible Moraxella catarrhalis 13L332; assay type: functional; how it was run: as §1
[29] = AUCinfinity in Sprague-Dawley rat at 20 mg/kg, po after 0.25 to 24 hrs by LC-MS/MS analysis; assay type: ADME, organism-based; parameters: dose 20 mg/kg, time infinity, route oral; details: in vivo
How it was run: (§4)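 Male SD rats were given a single 20 mg/Kg oral dose. Blood was sampled at 0.25, 0.5, 1, 2, 4, 6, 8 and 24 h and centrifuged at 2500 g for 5 min at 4 °C. Drug levels were quantified by LC-MS/MS. t1/2, Cmax, Tmax, CL, MRT and AUC were calculated from the concentration–time data.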

[30] = AUC (0 to t) in Sprague-Dawley rat at 20 mg/kg, po after 0.25 to 24 hrs by LC-MS/MS analysis; assay type: ADME, organism-based; parameters: time upper 24 hr, dose 20 mg/kg, time lower 0.25 hr, route oral; details: in vivo; how it was run: as §4
[31] = Half life in Sprague-Dawley rat at 20 mg/kg, po after 0.25 to 24 hrs by LC-MS/MS analysis; assay type: ADME, organism-based; details: in vivo; how it was run: as §4
[32] = MRT in Sprague-Dawley rat at 20 mg/kg, po after 0.25 to 24 hrs by LC-MS/MS analysis; assay type: ADME, organism-based; details: in vivo; how it was run: as §4
[33] = Tmax in Sprague-Dawley rat at 20 mg/kg, po after 0.25 to 24 hrs by LC-MS/MS analysis; assay type: ADME, organism-based; details: in vivo; how it was run: as §4
[34] = Cmax in Sprague-Dawley rat at 20 mg/kg, po after 0.25 to 24 hrs by LC-MS/MS analysis; assay type: ADME, organism-based; parameters: dose 20 mg/kg, route oral; details: in vivo; how it was run: as §4
Cytochrome P450 3A4 [35] = target: T1, Cytochrome P450 3A4 (Homo sapiens, UniProt P08684); test: Inhibition of CYP3A4 in human liver microsomes assessed as reduction in metabolite formation using midazolam as substrate incubated for 10 mins in presence of NADPH by HPLC based mass spectrometric method; assay type: ADME
T1 sequence (P08684 whole entry): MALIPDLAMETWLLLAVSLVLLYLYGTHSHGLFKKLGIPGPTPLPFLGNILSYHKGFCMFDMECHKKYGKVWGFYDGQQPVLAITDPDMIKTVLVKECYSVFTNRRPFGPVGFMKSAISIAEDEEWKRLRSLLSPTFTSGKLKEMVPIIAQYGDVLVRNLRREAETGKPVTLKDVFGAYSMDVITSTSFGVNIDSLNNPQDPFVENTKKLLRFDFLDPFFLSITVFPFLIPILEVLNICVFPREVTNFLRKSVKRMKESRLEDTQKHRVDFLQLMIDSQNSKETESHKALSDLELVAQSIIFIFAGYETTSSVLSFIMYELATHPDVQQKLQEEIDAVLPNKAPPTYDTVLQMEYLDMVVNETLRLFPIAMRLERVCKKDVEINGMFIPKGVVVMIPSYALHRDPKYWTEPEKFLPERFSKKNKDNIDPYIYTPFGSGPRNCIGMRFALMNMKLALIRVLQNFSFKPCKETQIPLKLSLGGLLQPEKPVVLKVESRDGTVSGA
How it was run: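 Human liver microsome CYP3A4 with midazolam substrate in 0.1 M potassium phosphate buffer was prewarmed at 37 °C for 5 min. Compound and 25 mM NADPH solution (stock) were added, then incubated at 37 °C for 10 min. Ketoconazole served as the positive inhibitor. Metabolite was measured by UPLC–triple quadrupole MS as the metabolite/internal standard peak area ratio, and IC50 was derived by curve fitting.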

Rattus norvegicus [36] = test: Ratio of test compound half life to telithromycin half life in Sprague-Dawley rat at 20 mg/kg, po after 0.25 to 24 hrs by LC-MS/MS analysis; assay type: ADME, organism-based; details: in vivo
[37] = Ratio of test compound MRT to telithromycin MRT in Sprague-Dawley rat at 20 mg/kg, po after 0.25 to 24 hrs by LC-MS/MS analysis; assay type: ADME, organism-based; details: in vivo
Rattus norvegicus [38] = test: Ratio of test compound plasma clearance to telithromycin plasma clearance in Sprague-Dawley rat at 20 mg/kg, po after 0.25 to 24 hrs by LC-MS/MS analysis; assay type: ADME, organism-based; details: in vivo
Rattus norvegicus [39] = test: Ratio of test compound AUC to telithromycin AUC in Sprague-Dawley rat at 20 mg/kg, po after 0.25 to 24 hrs by LC-MS/MS analysis; assay type: ADME, organism-based; details: in vivo
Cytochrome P450 3A4 [40] = target: T1, Cytochrome P450 3A4; test: Inhibition of CYP3A4 (unknown origin); assay type: ADME

SMILES: CC[C@H]1OC(=O)[C@@](C)(F)C(=O)[C@H](C)[C@@H](O[C@@H]2O[C@H](C)C[C@H](N(C)C)[C@H]2O)[C@](C)(OC)C[C@@H](C)/C(=N\OC/C=C/c2ccc3c(c2)c(=O)c(C(N)=O)cn3CC)[C@H](C)[C@H]2OC(=O)O[C@@]21C
- MIC (Staphylococcus aureus [1]): 0.5 µg/mL
- MIC (Streptococcus pneumoniae [2]): ≤ 0.008 µg/mL
- MBC (Streptococcus pneumoniae [3]): ≤ 0.008 µg/mL
- MIC (Haemophilus influenzae [4]): 32 µg/mL
- MIC (Streptococcus pneumoniae [5]): 0.062 µg/mL
- MIC (Streptococcus pneumoniae [6]): 0.25 µg/mL
- MBC (Streptococcus pneumoniae [7]): 0.25 µg/mL (≈ 0.277 µM)
- Selectivity ratio (Streptococcus pneumoniae [8]): 1
- MBC (Streptococcus pneumoniae [9]): > 0.5 µg/mL
- Selectivity ratio (Streptococcus pneumoniae [10]): >8
- MBC (Haemophilus influenzae [11]): 256 µg/mL (≈ 284 µM)
- Selectivity ratio (Haemophilus influenzae [12]): 8
- MIC (Streptococcus pyogenes [13]): ≤ 0.002 µg/mL
- MBC (Streptococcus pyogenes [14]): > 0.016 µg/mL
- Selectivity ratio (Streptococcus pyogenes [15]): >8
- MBC (Staphylococcus aureus [16]): > 4 µg/mL
- Selectivity ratio (Staphylococcus aureus [17]): >8
- MIC (Staphylococcus aureus [18]): 128 µg/mL
- MBC (Staphylococcus aureus [19]): > 256 µg/mL
- MIC (Streptococcus pyogenes [20]): 0.5 µg/mL
- MBC (Streptococcus pyogenes [21]): > 4 µg/mL
- Selectivity ratio (Streptococcus pyogenes [22]): >8
- MIC (Streptococcus pyogenes [23]): 0.062 µg/mL
- MBC (Streptococcus pyogenes [24]): 0.5 µg/mL (≈ 0.555 µM)
- Selectivity ratio (Streptococcus pyogenes [25]): 8
- MIC (Moraxella catarrhalis [26]): 4 µg/mL
- MBC (Moraxella catarrhalis [27]): > 32 µg/mL
- Selectivity ratio (Moraxella catarrhalis [28]): >8
- AUC [29]: 1538 ng·h/mL
- AUC(0-t) [30]: 1460 ng·h/mL
- half-life [31]: 3.03 h
- MRT [32]: 7.42 h
- Tmax [33]: 7 h
- Cmax [34]: 124 ng/mL
- IC50 (Cytochrome P450 3A4 [35]): 5.14 µM
- Ratio (Rattus norvegicus [36]): 2.5 to 3.6
- Ratio [37]: 2.3 to 2.6
- Ratio (Rattus norvegicus [38]): 1.5
- Ratio AUC (Rattus norvegicus [39]): 1.6

SMILES: CC[C@H]1OC(=O)[C@H](C)C(=O)[C@H](C)[C@@H](O[C@@H]2O[C@H](C)C[C@H](N(C)C)[C@H]2O)[C@](C)(OCC=Cc2cnc3ccccc3c2)C[C@@H](C)C(=O)[C@H](C)[C@H]2NC(=O)O[C@@]21C [CETHROMYCIN]
- IC50 (Cytochrome P450 3A4 [40]): 2.7 µM
